pIC50: −log10 of the molar value.
Tests used:
RAW264.7 [1] = assay: Inhibition of IL-1beta production in mouse RAW264.7 cells at 30 uM incubated for 12 hrs by sandwich immunoassay; assay type: functional; conditions: RAW264.7, 12 h
Procedure, shortened: (§1)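 In RAW 264.7 and J774A.1 macrophages, TNF-α and IL-1β were quantified. Single-point data are % inhibition at 30 µM; otherwise IC50 in µM. Values are from three separate experiments, each in triplicate.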

RAW264.7 [2] = assay: Inhibition of LPS-induced nitric oxide production in mouse RAW264.7 cells pre-incubated for 1 hr followed by LPS stimulation for 24 hrs by Griess reagent based assay; assay type: functional, cell-based
Procedure, shortened: (§2)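 RAW 264.7 and J774A.1 cells handled in parallel. Viability was read at 50 µM alongside the LPS-stimulated NO (Griess) assay. Values are from three independent experiments, each run in triplicate.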

J774.A1 [3] = assay: Inhibition of TNFalpha production in mouse J774A.1 cells at 30 uM incubated for 6 hrs by sandwich immunoassay; assay type: functional; conditions: J774.A1, 6 h; procedure, shortened: as §1
[4] = Cytotoxicity against mouse J774A.1 cells assessed as cell viability at 50 uM after 24 hrs by MTT assay; assay type: cell-based, J774.A1; conditions: read-out: Activity; procedure, shortened: as §2
RAW264.7 [5] = assay: Inhibition of TNFalpha production in mouse RAW264.7 cells at 30 uM incubated for 6 hrs by sandwich immunoassay; assay type: functional; conditions: RAW264.7, 6 h; procedure, shortened: as §1
J774.A1 [6] = assay: Inhibition of IL-1beta production in mouse J774A.1 cells at 30 uM incubated for 12 hrs by sandwich immunoassay; assay type: functional; conditions: J774.A1, 12 h; procedure, shortened: as §1
[7] = Cytotoxicity against mouse RAW264.7 cells assessed as cell viability at 50 uM after 24 hrs by MTT assay; assay type: cell-based; conditions: read-out: Activity; procedure, shortened: as §2
J774.A1 [8] = assay: Inhibition of LPS-induced nitric oxide production in mouse J774A.1 cells pre-incubated for 1 hr followed by LPS stimulation for 24 hrs by Griess reagent based assay; assay type: functional, cell-based; procedure, shortened: as §2
J774.A1 [9] = assay: Inhibition of IL-1beta production in mouse J774A.1 cells incubated for 12 hrs by sandwich immunoassay; assay type: functional, cell-based; conditions: J774.A1, 12 h; procedure, shortened: as §1
Rattus norvegicus [10] = assay: Antiinflammatory activity in Sprague-Dawley rat assessed as inhibition of LPS-induced TNFalpha production at 150 umol/kg, po pre-administered at interval of 12 hrs followed by LPS-stimulation 2 hrs after final dose and measured 2 hrs post LPS challenge by ELISA method; assay type: functional
J774.A1 [11] = assay: Inhibition of TNFalpha production in mouse J774A.1 cells incubated for 6 hrs by sandwich immunoassay; assay type: functional, cell-based; conditions: J774.A1, 6 h; procedure, shortened: as §1
Rattus norvegicus [12] = assay: Antiinflammatory activity in Sprague-Dawley rat assessed as inhibition of carrageenan-induced paw edema at 150 umol/kg, po administered 1 hr before carrageenan injection and measured 5 hrs post carrageenan challenge
Rattus norvegicus [13] = assay: Antiinflammatory activity in Sprague-Dawley rat assessed as inhibition of carrageenan-induced paw edema at 150 umol/kg, po administered 1 hr before carrageenan injection and measured 3 hrs post carrageenan challenge
RAW264.7 [14] = assay: Inhibition of IL-1beta production in mouse RAW264.7 cells incubated for 12 hrs by sandwich immunoassay; assay type: functional, cell-based; conditions: RAW264.7, 12 h; procedure, shortened: as §1
Rattus norvegicus [15] = assay: Antiinflammatory activity in Sprague-Dawley rat assessed as inhibition of LPS-induced IL-1beta production at 150 umol/kg, po pre-administered at interval of 12 hrs followed by LPS-stimulation 6 hrs after final dose and measured 2 hrs post LPS challenge by ELISA method; assay type: functional
RAW264.7 [16] = assay: Inhibition of TNFalpha production in mouse RAW264.7 cells incubated for 6 hrs by sandwich immunoassay; assay type: functional, cell-based; conditions: RAW264.7, 6 h; procedure, shortened: as §1

Row | Structure (SMILES) | inhibition at 30 µM (RAW264.7 [1]) [%] | pIC50 (RAW264.7 [2]) | inhibition at 30 µM (J774.A1 [3]) [%] | viability at 24 h, 50 µM [4] [%] | inhibition at 30 µM (RAW264.7 [5]) [%] | inhibition at 30 µM (J774.A1 [6]) [%] | viability at 24 h, 50 µM [7] [%] | pIC50 (J774.A1 [8]) | pIC50 (J774.A1 [9]) | inhibition in vivo at 150 µmol/kg (Rattus norvegicus [10]) [%] | pIC50 (J774.A1 [11]) | inhibition in vivo at 150 µmol/kg (Rattus norvegicus [12]) [%] | inhibition in vivo at 150 µmol/kg (Rattus norvegicus [13]) [%] | pIC50 (RAW264.7 [14]) | inhibition in vivo at 150 µmol/kg (Rattus norvegicus [15]) [%] | pIC50 (RAW264.7 [16])
1 | CC(C)CCOc1ccccc1C1CC(=O)c2ccccc2O1 (stereo not drawn) | 47.6 | 4.41 | 42.6 | 88.6 | 39.2 | 43.6 | 81.6 | 4.37 | – | – | – | – | – | – | – | –
2 | O=C1CC(c2ccccc2OCc2cccc(F)c2)Oc2ccccc21 (stereo not drawn) | 93.3 | 4.81 | 96.2 | 92.7 | 91.6 | 92.7 | 90.3 | 4.88 | 4.52 | 49.6 | 4.70 | 39.5 | 5.2 | 4.56 | 39.2 | 4.70
3 | CCCOc1ccccc1C1CC(=O)c2ccccc2O1 (stereo not drawn) | 45.7 | 4.34 | 44.6 | 93.6 | 46 | 43.6 | 91.7 | 4.35 | – | – | – | – | – | – | – | –
4 | O=C1CC(c2ccccc2OCc2ccc(F)cc2)Oc2ccccc21 (stereo not drawn) | 45.2 | 4.55 | 94.1 | 91.1 | 92.7 | 42.1 | 95.2 | 4.59 | – | 55.4 | 4.74 | 50.5 | 18.2 | – | 43.6 | 4.75
5 | COc1ccccc1C1CC(=O)c2ccccc2O1 (stereo not drawn) | 37.3 | 4.33 | 34.5 | 89.3 | 37.3 | 38.3 | 84.3 | 4.35 | – | – | – | – | – | – | – | –
6 | O=C1CC(c2ccccc2OCc2ccccc2)Oc2ccccc21 (stereo not drawn) | 93.2 | 4.72 | 83.1 | 96.5 | 86.1 | 91.5 | 91.2 | 4.63 | 4.61 | 32.1 | 4.65 | 35.7 | 9.8 | 4.60 | 28.4 | 4.70
7 | C[C@@H]1C[C@H]2[C@@H]3CCC4=CC(=O)C=C[C@]4(C)[C@@]3(F)[C@@H](O)C[C@]2(C)[C@@]1(O)C(=O)CO [DEXAMETHASONE] | – | – | – | – | – | – | – | – | 4.66 | 73.4 | 6.40 | – | – | – | 62.5 | 7.40
8 | CCCCCOc1ccccc1C1CC(=O)c2ccccc2O1 (stereo not drawn) | 41.3 | 4.41 | 39.3 | 92.1 | 39.2 | 40.1 | 90.3 | 4.41 | – | – | – | – | – | – | – | –

Reference: ChEMBL document CHEMBL3400020, “2'-Hydroxy flavanone derivatives as an inhibitors of pro-inflammatory mediators: Experimental and molecular docking studies” (Bioorg Med Chem Lett, 2015)
